Assay results taken from ChEMBL document CHEMBL1944548, “Discovery of kinase spectrum selective macrocycle (16E)-14-methyl-20-oxa-5,7,14,26-tetraazatetracyclo[19.3.1.1(2,6).1(8,12)]heptacosa-1(25),2(26),3,5,8(27),9,11,16,21,23-decaene (SB1317/TG02), a potent inhibitor of cyclin dependent kinases (CDKs), Janus kinase 2 (JAK2), and fms-like tyrosine …” (J Med Chem, 2012).
pIC50: −log10 of the molar value. In brackets after ≈: the same amount, converted by molar mass.

Tests used:
[1] = Half life in rat liver microsomes at 5 uM by LC-MS/MS analysis; type: ADME, Microsome
In short: (§1)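 5 μM with mouse, rat, dog or human liver microsomes (~0.87 mg/mL), 50 mM potassium phosphate pH 7.4, NADPH regeneration system, 37 °C.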

[2] = AUC (0 to infinity) in BALB/c mouse at 5 mg/kg, iv by LC-MS/MS analysis; type: ADME, organism-based; set-up: time infinity, dose 5 mg/kg, route intravenous; conditions: plasma
[3] = Plasma protein binding in mouse at 1000 ng/ml after 4 hrs by equilibrium dialysis method; type: ADME, cell-free; conditions: read-out: PPB (converted)
In short: (§2)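 Equilibrium dialysis of plasma (mouse, dog, human) spiked to 1000 ng/mL against PBS, 4 h at 37 °C. Buffer side extracted in triplicate with MTBE, dried, reconstituted in methanol/water 60:40, measured by LC−MS/MS.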

[4] = Solubility of the compound in PBS buffer at 250 uM at pH 7 by UV spectrophotometry; type: physicochemical
[5] = Terminal half life in BALB/c mouse at 75 mg/kg, po by LC-MS/MS analysis; type: ADME, organism-based; set-up: dose 75 mg/kg, route oral; conditions: in vivo, read-out: beta t1/2 (converted)
In short: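 Male BALB/c mice, ~10−12 weeks, 17−22 g. Given 75 mg/kg by oral gavage as a suspension in 0.5% methylcellulose/0.1% Tween 80. Serial blood taken by cardiac puncture over 0−24 h into K3EDTA; plasma stored at −70 °C. Analysis by LC−MS/MS, parameters by noncompartmental methods.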

[6] = tested on: HCT-116; test: Antitumor activity against human HCT116 cells xenografted in BALB/c nude mouse assessed as tumor growth inhibition at 75 mg/kg, po qd administered thrice in a week for 15 days; type: functional; conditions: HCT-116, 360 h, read-out: GI
[7] = tested on: HL-60; test: Antiproliferative activity against human HL60 cells after 48 hrs; type: functional, cell-based; conditions: HL-60, 48 h
[8] = Terminal half life in BALB/c mouse at 5 mg/kg, iv by LC-MS/MS analysis; type: ADME, organism-based; set-up: dose 5 mg/kg, route intravenous; conditions: in vivo, read-out: beta t1/2 (converted)
[9] = tested on: HCT-116; test: Antiproliferative activity against human HCT116 cells after 48 hrs; type: functional, cell-based; conditions: HCT-116, 48 h
[10] = tested on: Ramos; test: Antiproliferative activity against human Ramos cells after 48 hrs; type: functional, cell-based
[11] = Plasma protein binding in human at 1000 ng/ml after 4 hrs by equilibrium dialysis method; type: ADME, cell-free; conditions: read-out: PPB; in short: as §2
[12] = Half life in dog liver microsomes at 5 uM by LC-MS/MS analysis; type: ADME, Canis lupus familiaris, Microsome; in short: as §1
[13] = tested on: Ramos; test: Antitumor activity against human Ramos cells xenografted in BALB/c nude mouse assessed as tumor growth inhibition at 15 mg/kg, ip qd on a 5 days on 5 days off schedule for 15 days; type: functional; conditions: route intraperitoneal, read-out: GI
[14] = target: T1, Cytochrome P450 1A2 (Homo sapiens, UniProt P05177); test: Inhibition of CYP1A2 in human liver microsomes using ethoxyresorufin as substrate after 5 mins by LC-MS/MS analysis; type: ADME, Microsome
T1 sequence (P05177 whole entry): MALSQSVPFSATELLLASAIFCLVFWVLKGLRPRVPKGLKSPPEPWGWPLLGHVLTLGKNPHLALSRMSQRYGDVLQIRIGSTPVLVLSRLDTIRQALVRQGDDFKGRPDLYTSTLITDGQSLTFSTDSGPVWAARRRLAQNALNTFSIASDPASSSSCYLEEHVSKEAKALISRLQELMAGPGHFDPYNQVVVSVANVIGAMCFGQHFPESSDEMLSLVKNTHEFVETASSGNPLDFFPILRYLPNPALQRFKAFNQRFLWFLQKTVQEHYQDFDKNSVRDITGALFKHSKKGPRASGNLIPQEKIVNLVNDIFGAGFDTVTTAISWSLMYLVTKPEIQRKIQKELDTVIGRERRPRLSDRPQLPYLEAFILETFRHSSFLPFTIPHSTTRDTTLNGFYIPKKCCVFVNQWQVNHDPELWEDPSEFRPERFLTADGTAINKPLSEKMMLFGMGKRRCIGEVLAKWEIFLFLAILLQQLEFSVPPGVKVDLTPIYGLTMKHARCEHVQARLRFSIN
In short: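 Human liver microsomes with 1 mM NADPH at 37 °C. Test concentrations 0.05, 0.25, 0.5, 2.5, 5 and 25 μM; final DMSO 0.35%. CYP1A: 0.25 mg/mL microsomes, ethoxyresorufin 0.5 μM, 5 min. CYP2D6: 0.5 mg/mL microsomes, dextromethorphan 5 μM, 30 min. IC50 from the fall in metabolite formation versus vehicle control. Selective inhibitors served as positive controls.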

[15] = tested on: DU-145; test: Antiproliferative activity against human DU145 cells after 48 hrs; type: functional, cell-based; conditions: DU-145, 48 h
[16] = Oral bioavailability in Wistar rat at 10 mg/kg by LC-MS/MS analysis; conditions: in vivo
[17] = tested on: COLO 205; test: Antiproliferative activity against human COLO205 cells after 48 hrs; type: functional, cell-based; conditions: COLO 205, 48 h
[18] = AUC (0 to infinity) in BALB/c mouse at 75 mg/kg, po by LC-MS/MS analysis; type: ADME, organism-based; set-up: time infinity, dose 75 mg/kg, route oral; conditions: plasma
In short: (§3)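 Male BALB/c mice (~10−12 weeks, 17−22 g) gavaged with 75 mg/kg as a suspension in 0.5% methylcellulose/0.1% Tween 80. Serial blood by cardiac puncture over 0−24 h into K3EDTA, plasma stored at −70 °C, LC−MS/MS; parameters by noncompartmental analysis.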

[19] = Plasma protein binding in dog at 1000 ng/ml after 4 hrs by equilibrium dialysis method; type: ADME, cell-free, Canis lupus familiaris; conditions: read-out: PPB; in short: as §2
[20] = Apparent permeability of the compound from apical to basolateral side in human Caco2 cells at 5 uM after 21 to 28 days by LC/MS analysis; type: ADME, cell-based; conditions: Caco-2
In short: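 5 μM in HBSS (DMSO <1%) dosed apical or basolateral on 21−28-day confluent Caco-2 monolayers, both sides pH 7.4. Sampled at 2 h, quantified by LC/MS with four-point calibration. Monolayer integrity checked by pre-experiment TEER (450−650 Ωcm2) and Lucifer yellow; efflux ratio = Papp B→A / Papp A→B.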

[21] = tested on: HCT-116; test: Antitumor activity against human HCT116 cells xenografted in po dosed BALB/c nude mouse assessed as tumor growth inhibition; type: functional, organism-based
In short: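 Female BALB/c nude mice implanted sc with 5 × 10^6 HCT-116 cells; treatment began day 8 after inoculation when tumors were 75–144 mm3 (group mean 105 mm3), 9–10 mice/group. Oral gavage at 50 or 75 mg/kg, Mon/Wed/Fri, in 0.5% methylcellulose/0.1% Tween 80, to day 15. Volume (w2l)/2 measured twice weekly. %TGI from day-15 median volumes vs vehicle.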

[22] = Half life in mouse liver microsomes at 5 uM by LC-MS/MS analysis; type: ADME, Microsome; in short: as §1
[23] = Half life in human liver microsomes at 5 uM by LC-MS/MS analysis; type: ADME, Microsome; in short: as §1
[24] = Oral bioavailability in BALB/c mouse at 75 mg/kg by LC-MS/MS analysis; type: ADME, organism-based; conditions: in vivo; in short: as §3
[25] = Clearance in BALB/c mouse at 5 mg/kg, iv by LC-MS/MS analysis; type: ADME, organism-based; set-up: dose 5 mg/kg, route intravenous; conditions: in vivo

CN1C/C=C/CCOc2cccc(c2)-c2ccnc(n2)Nc2cccc(c2)C1 [ZOTIRACICLIB]
half-life at 5 µM [1]: 11 min
AUC(0-inf) [2]: 752 ng·h/mL
fraction unbound at 4 h, 1000 ng/ml [3]: 0.006
solubility at 250 µM [4]: 71.8 µg/mL (≈ 193 µM)
half-life [5]: 366 min
inhibition in vivo at 75 mg/kg [6]: 82%
pIC50 [7]: 7.23
half-life [8]: 276 min
pIC50 [9]: 7.10
pIC50 [10]: 7.48
fraction unbound at 4 h, 1000 ng/ml [11]: 0.001
half-life at 5 µM [12]: 33 min
inhibition in vivo at 15 mg/kg [13]: 63%
pIC50 [14]: < 4.60
pIC50 [15]: 6.85
bioavailability [16]: 4%
pIC50 [17]: 7.14
AUC(0-inf) [18]: 2520 ng·h/mL
fraction unbound at 4 h, 1000 ng/ml [19]: 0.001
Papp A→B at 5 µM [20]: 28 ×10⁻⁶ cm/s
growth inhibition (GI) [21]: Dose-dependent effect
half-life at 5 µM [22]: 12 min
half-life at 5 µM [23]: 45 min
bioavailability [24]: 24%
clearance [25]: 110 mL/min/kg
